Results published in ChEMBL document CHEMBL2029338, “Synthesis, biological evaluation, and molecular docking studies of benzyl, alkyl and glycosyl [2-(arylamino)-4,4-dimethyl-6-oxo-cyclohex-1-ene]carbodithioates, as potential immunomodulatory and immunosuppressive agents” (Bioorg Med Chem, 2012).
Values after ≈ are worked out from the molar mass of the structure shown.

Assays:
PBMC [1] = test: Immunosuppressive activity in human PBMC assessed as inhibition of PHA-induced cell proliferation after 72 hrs by [methyl-3H]thymidine incorporation assay; format: functional, cell-based
Summary of the method: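 Human PBMCs from healthy donor venous blood, isolated by density separation and cultured in RPMI-1640 with 10% FBS. Stimulated with PHA in the presence of increasing compound concentrations for 72 h at 37 °C, 5% CO₂. [methyl-³H]thymidine 0.5 µCi/well added for a further 18 h, then harvested and counted by liquid scintillation. Expressed as % of stimulated control, mean ± SD of triplicates; IC50 derived.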

THP-1 [2] = test: Antiinflammatory activity in PMA-stimulated human THP1 cells assessed as inhibition of LPS-induced TNFalpha production at 25 ug/mL after 4 hrs; format: functional; conditions: THP-1, 4 h
Summary of the method: (§1)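 THP-1 cells plated at 2.5 × 10⁵ cells/mL and differentiated to macrophage-like cells with PMA (20 ng/mL final) for 24 h at 37 °C, 5% CO₂. Then stimulated with LPS (50 ng/mL final) and treated with test compounds. TNF-α was measured in supernatant at 4 h and IL-1β at 18 h by DuoSet ELISA.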

THP-1 [3] = test: Antiinflammatory activity in PMA-stimulated human THP1 cells assessed as inhibition of LPS-induced IL-1beta production at 25 ug/mL after 18 hrs; format: functional; conditions: THP-1, 18 h; summary of the method: as §1
[4] = (§2) Antiinflammatory activity in human whole blood phagocytes assessed as inhibition of respiratory burst measuring ROS after 30 mins by luminol-enhanced chemiluminescence assay; format: functional, cell-based; conditions: 0.5 h
Summary of the method: (§3)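 Luminol-enhanced chemiluminescence of whole blood phagocytes. Compounds at 1.0, 10 and 100 µg/mL in HBSS⁺⁺ (with Ca²⁺/Mg²⁺) were incubated with whole blood diluted 1:50 for 30 min at 37 °C. Luminol and serum-opsonized zymosan (S. cerevisiae) were then added. ROS kinetics were monitored by luminometer for 50 min in repeated scan mode, with positive, negative and blank controls.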

J774.2 [5] = test: Antiinflammatory activity in lipopolysaccharide-induced mouse J774.2 cells assessed as inhibition of nitric oxide production at 25 ug/mL after 24 hrs by Griess method; format: functional; conditions: J774.2, 24 h
Summary of the method: (§4)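 J774.2 mouse macrophages grown in DMEM with 10% FBS, seeded at 10⁶ cells/mL. NOS-2 induced with E. coli LPS; compounds at 25 µg/mL added right after LPS, 37 °C, 5% CO₂. Supernatant taken at 24 h and nitrite read by Griess reagent (sulfanilamide, then naphthylethylenediamine in 2.5% phosphoric acid), 10 min at 23 °C, A550. Quantified against a sodium nitrite standard curve; mean ± SD of duplicate readings.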

PBMC [6] = test: Immunosuppressive activity against human PBMC assessed as inhibition of PHA/PMA-induced IL2 production after 18 hrs by ELISA
J774.2 [7] = test: Antiinflammatory activity in lipopolysaccharide-induced mouse J774.2 cells assessed as inhibition of nitric oxide production after 24 hrs by Griess method; format: functional, cell-based; conditions: J774.2, 24 h; summary of the method: as §4
Homo sapiens = species on record: Homo sapiens; test: as §2; format: functional, cell-based; summary of the method: as §3
3T3-L1 = test: Cytotoxicity against mouse 3T3L1 cells after 48 hrs by MTT assay; format: cell-based; conditions: 3T3-L1, 48 h
Summary of the method: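 3T3-L1 mouse embryo fibroblasts in DMEM with 10% FBS. Plated at 6 × 10⁴ cells/mL for 24 h at 37 °C, 5% CO₂, then exposed to compounds (up to 20 µg/mL) in triplicate for 48 h. Viability by MTT 0.5 mg/mL for 4 h, DMSO solubilization, absorbance at 540 nm; mean ± SD of triplicates.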

CC-1 = test: Cytotoxicity against Wistar rat CC1 cells after 48 hrs by MTT assay; format: cell-based; conditions: CC-1, 48 h
Summary of the method: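 Plated at 6 × 10⁴ cells/mL for 24 h at 37 °C, 5% CO₂, then exposed to compounds (up to 20 µg/mL) in triplicate for 48 h. MTT 0.5 mg/mL for 4 h, formazan dissolved in DMSO, A540; mean ± SD of triplicates.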

Row | Structure (SMILES) | IC50 (PBMC [1]) | inhibition at 25 µg/mL (THP-1 [2]) | inhibition at 25 µg/mL (THP-1 [3]) | IC50 [4] | inhibition at 25 µg/mL (J774.2 [5]) | IC50 (PBMC [6]) | IC50 (J774.2 [7]) | inhibition (PBMC [1]) | inhibition (Homo sapiens) | inhibition (PBMC [6]) | IC50 (3T3-L1) | IC50 (CC-1)
1 | CC1(C)CC(=O)C(C(=S)SCc2ccccc2)=C(Nc2ccc(Cl)cc2Cl)C1 | > 50 µg/mL | -50.3% | -119% | > 100 µg/mL | 39.5% | > 20 µg/mL |  |  |  |  |  | 
2 | CC1(C)CC(=O)C=C(Nc2ccc(Cl)cc2)C1 | 15 µg/mL (≈ 60.1 µM) | -4.3% | 17.2% | > 100 µg/mL | 62.4% | > 20 µg/mL | 63.8 µM |  |  |  |  | 
3 | CC(C)=NNC1=C2C(=S)NN=C2CC(C)(C)C1 | 13.2 µg/mL (≈ 52.7 µM) |  |  |  |  | 14.7 µg/mL (≈ 58.7 µM) | 36.4 µM | Dose-dependent effect | Dose-dependent effect | Dose-dependent effect |  | 
4 | CCCCCCCCCCCSC(=S)C1=C(Nc2ccc(Cl)cc2)CC(C)(C)CC1=O | > 50 µg/mL | -56.6% | -15.8% | > 100 µg/mL | 16.5% | > 20 µg/mL |  |  |  |  |  | 
5 | CC(=O)OC[C@H]1O[C@@H](SC(=S)C2=C(Nc3ccc(Br)cc3)CC(C)(C)CC2=O)[C@H](OC(C)=O)[C@@H](OC(C)=O)[C@@H]1OC(C)=O | 8.8 µg/mL (≈ 12.6 µM) | 58.7% | 59.2% | > 100 µg/mL | 68.4% | 3.4 µg/mL (≈ 4.85 µM) | 7.7 µM | Dose-dependent effect |  | Dose-dependent effect | > 20 µg/mL | 19.8 µg/mL (≈ 28.3 µM)
6 | CCCCCCCCCCCSC(=S)C1=C(Nc2ccc(Cl)cc2Cl)CC(C)(C)CC1=O | > 50 µg/mL | 29.3% | 30.3% | > 100 µg/mL | 39.7% | > 20 µg/mL |  |  |  |  |  | 
7 | CC1(C)CC(=O)C(C(=S)SCCO)=C(Nc2ccc(Cl)cc2)C1 | 21 µg/mL (≈ 56.8 µM) | 0% | 48.1% | > 100 µg/mL | 43.3% | > 20 µg/mL |  |  |  |  |  | 
8 | CC(=O)OC[C@H]1O[C@@H](SC(=S)C2=C(Nc3ccc(Cl)cc3Cl)CC(C)(C)CC2=O)[C@H](OC(C)=O)[C@@H](OC(C)=O)[C@H]1OC(C)=O | 3.9 µg/mL (≈ 5.65 µM) | 83.8% | 86% | 5.94 µg/mL | 66.8% | 2.1 µg/mL (≈ 3.04 µM) |  |  |  |  | > 20 µg/mL | > 20 µg/mL
9 | CC1(C)CC(=O)C(C(=S)SCCO)=C(Nc2ccc(Cl)cc2Cl)C1 | > 50 µg/mL | -50.3% | 16.5% | > 100 µg/mL | 44.8% | > 20 µg/mL |  |  |  |  |  | 
10 | CCCCSC(=S)C1=C(Nc2ccc(Br)cc2)CC(C)(C)CC1=O | > 50 µg/mL | -31.4% |  | > 100 µg/mL | 18.9% | > 20 µg/mL |  |  |  |  |  | 
11 | CC(=O)OC[C@H]1O[C@@H](SC(=S)C2=C(Nc3ccc(Cl)cc3Cl)CC(C)(C)CC2=O)[C@H](OC(C)=O)[C@@H](OC(C)=O)[C@@H]1OC(C)=O | 15.8 µg/mL (≈ 22.9 µM) | -48.2% |  | > 100 µg/mL | 57.2% | > 20 µg/mL | 16.1 µM |  |  |  |  | 
12 | CC1(C)CC(=O)C=C(Nc2ccc(Br)cc2)C1 | > 50 µg/mL | -31.4% | -26.8% | > 100 µg/mL | 62.7% | > 20 µg/mL | 49.1 µM |  |  |  |  | 
13 | CCCCSC(=S)C1=C(Nc2ccc(Cl)cc2)CC(C)(C)CC1=O | > 50 µg/mL | 10.5% | -92.9% | > 100 µg/mL | 23.6% | > 20 µg/mL |  |  |  |  |  | 
14 | CCCCSC(=S)C1=C(Nc2ccc(Cl)cc2Cl)CC(C)(C)CC1=O | > 50 µg/mL | -14.7% | -22% | > 100 µg/mL | 35.2% | > 20 µg/mL |  |  |  |  |  | 
15 | CCCCCCCCCCCSC(=S)C1=C(Nc2ccc(Br)cc2)CC(C)(C)CC1=O | > 50 µg/mL | -58.7% | -22.7% | > 100 µg/mL | 32.1% | > 20 µg/mL |  |  |  |  |  | 
16 | CC(=O)OC[C@H]1O[C@@H](SC(=S)C2=C(Nc3ccc(Cl)cc3)CC(C)(C)CC2=O)[C@H](OC(C)=O)[C@@H](OC(C)=O)[C@@H]1OC(C)=O | 9.9 µg/mL (≈ 15.1 µM) | 83.8% | 46.8% | 90 µg/mL | 77.3% | 3.5 µg/mL (≈ 5.33 µM) | 44.3 µM | Dose-dependent effect |  | Dose-dependent effect | > 20 µg/mL | > 20 µg/mL
17 | CC1(C)CC(=O)C(C(=S)SCCO)=C(Nc2ccc(Br)cc2)C1 | 8.3 µg/mL (≈ 20 µM) | -33.5% | 5.5% | > 100 µg/mL | 37% | > 20 µg/mL |  | Dose-dependent effect |  | Dose-dependent effect |  | 
18 | CC1(C)CC(=O)C(C(=S)SCc2ccccc2)=C(Nc2ccc(Br)cc2)C1 | > 50 µg/mL | -50.3% | -158% | > 100 µg/mL | 38.5% | > 20 µg/mL |  |  |  |  |  | 
19 | CC1(C)CC(=O)C(C(=S)SCc2ccccc2)=C(Nc2ccc(Cl)cc2)C1 | > 50 µg/mL | -21% | 13.1% | > 100 µg/mL | 10.4% | > 20 µg/mL |  |  |  |  |  | 
20 | CC1(C)CC(=O)C=C(Nc2ccc(Cl)cc2Cl)C1 | 17.6 µg/mL (≈ 61.9 µM) | 6.3% | 38.5% | > 100 µg/mL | 42.1% | > 20 µg/mL |  |  |  |  |  | 
